{
  "source": "ChEMBL document CHEMBL4028870",
  "about": "“Controlling Plasma Stability of Hydroxamic Acids: A MedChem Toolbox” (J Med Chem, 2017)",
  "format_in_all_cases": "ADME, cell-free",
  "key": {"Plasma [1]": {"system": "Plasma", "test": "Half life in rat plasma at 10 uM up to 360 mins in presence of 3-cyclohexylpropanehydroxamic acid by LC-MS/MS analysis", "settings": "6 h"}, "Plasma [2]": {"system": "Plasma", "test": "Half life in rat plasma at 10 uM up to 360 mins in presence of 4-cyclohexylbutanehydroxamic acid by LC-MS/MS analysis", "settings": "6 h"}, "[3]": {"test": "Half life in rat plasma at 10 uM up to 360 mins in presence of N-hydroxy-N'-phenylsuccinamide by LC-MS/MS analysis", "settings": "with N-hydroxy-N'-phenylsuccinamide (concentration not stated)"}, "Plasma [4]": {"system": "Plasma", "test": "Stability in rat plasma at 10 uM up to 360 mins in presence of EDTA by LC-MS/MS analysis", "settings": "6 h", "method_in_brief": "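Rat plasma incubated in duplicate at 37 °C with 10 µM test compound (1% methanol), plus either 1 mM DTNB (11) or 0.5 mM EDTA (12). Duplicate controls used methanol in place of the inhibitor. Samples taken from 0 to 360 min and quenched with 9 volumes of cold methanol containing internal standard. Remaining compound measured by LC-MS/MS relative to T0.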"}},
  "data": [
    {"compound": "O=C(CCCc1ccccc1)NO", "note": "[PHENYLBUTYRYLHYDROXAMIC ACID]", "values": [
      {"measurement": "t1/2", "setting": "Plasma [1]", "result": 22.6, "unit": "h"},
      {"measurement": "t1/2", "setting": "Plasma [2]", "result": 30.9, "unit": "h"},
      {"measurement": "half-life at 10 µM", "setting": "[3]", "result": 1200, "unit": "min"},
      {"measurement": "Stability", "setting": "Plasma [4]", "result": "Unstable"}
    ]}
  ]
}
